Measurements collected from several papers.
Each line is one published result; the experiments were not run side by side.

OCc1ccc(-c2nn(Cc3ccccc3)c3cnccc23)o1 gave a solubility of > 45 µg/mL (aqueous buffer; 6 h; pH 7.4).
For Cc1ccc(N(C)c2ccc(NC(=O)CN(C)c3cccnc3N3CCCC3=O)cc2)cc1, the solubility was 16 µM (PBS; pH 7.4).
With C[C@H]1CN(c2cccc(-c3ccc4ncnc(Nc5ncco5)c4c3)c2)CCO1 the solubility was 6 µM (aqueous buffer; pH 7.4; 25 °C).
For COc1cc(Cn2nc(-c3ccc(CO)o3)c3ccccc32)ccn1, the solubility was > 33 µg/mL (aqueous buffer; 6 h; pH 7.4).
The solubility of CCOC(=O)C1=C(CN2CCOCC2)NC(c2nccs2)=NC1c1ccc(F)cc1Br (stereo not shown) is reported as < 1 µg/mL (HPLC; aqueous buffer; pH 7.4).
For O=c1c2ccc(OCc3ccc(OC(F)(F)F)cc3)cc2[nH]c2cc(Cl)cc(F)c12, the solubility was < 3.12 µM (absorbance; aqueous buffer; 90 min; pH 7.4).
CNS(=O)(=O)c1ccc(Nc2ncc(C(F)(F)F)c(N3CCC(C)(O)CC3)n2)c(C)c1 has a solubility of 2.7 µM (PBS; 2 h; pH 7.4).
Cc1cc(-c2ccnc3[nH]cc(F)c23)cc(F)c1[C@@]1(O)[C@H](C)CN(C2CCS(=O)(=O)CC2)C[C@@H]1C gave a solubility of > 50 µg/mL (aqueous buffer).
The solubility of COc1cnccc1Cn1nc(-c2ccc(CO)o2)c2ccccc21 is reported as > 33 µg/mL (aqueous buffer; 6 h; pH 7.4).
For CCOC(=O)C1=C(CN2CCC[C@@H]2C(=O)Nc2ccc(B(O)O)cc2)NC(c2nccs2)=N[C@H]1c1ccc(F)cc1Br, the solubility was 257 µg/mL (HPLC; aqueous buffer; pH 2).
For CC(C)(C)OC(=O)N1CCC(Oc2ccc3c(=O)c4c(F)cc(Cl)cc4[nH]c3c2)C1 (stereo not shown), the solubility was < 3.12 µM (absorbance; aqueous buffer; 90 min; pH 7.4).
O=[N+]([O-])c1ccc(Nc2ncnc3ccc(-c4cccc(N5CCOCC5)c4)cc23)cc1C(F)(F)F has a solubility of < 0.4 µM (aqueous buffer; pH 7.4; 25 °C).
With OCc1ccc(-c2nn(Cc3cccnc3)c3ccccc23)o1 the solubility was > 45 µg/mL (aqueous buffer; 6 h; pH 7.4).
c1coc(Nc2ncnc3ccc(-c4cncc(N5CCOCC5)n4)cc23)n1 has a solubility of 19 µM (aqueous buffer; pH 7.4; 25 °C).
O=C(Nc1ccc(OC(F)(F)F)cc1)N[C@H]1CC[C@H](Oc2ccc(C(=O)O)cc2)CC1 has a solubility of 0.0008 µg/mL (simulated gastric fluid; 1 h; pH 1; 37 °C; acidic).
The solubility of CC(C)N(c1ccc(Cl)c(F)c1)c1ccc(NC(=O)CN(C)c2ccccc2N2CCCC2=O)cn1 is reported as 9.6 µM (PBS; pH 7.4).
C[C@@H]1CN(c2cccc(-c3ccc4ncnc(Nc5ncco5)c4c3)c2)C[C@H](C)O1 has a solubility of 11 µM (aqueous buffer; pH 7.4; 25 °C).
For Nc1nc2c(ncn2COCCO)c(=O)[nH]1, the solubility was 1770 µg/mL (shake flask; water; 24 h).
For Oc1ccc(/C=C/c2cc(O)cc(O)c2)cc1, the solubility was 79.5 µg/mL (HPLC; aqueous buffer; 24 h; pH 6.8).
With CNS(=O)(=O)c1ccc(Nc2ncc3cc(Cl)c(=O)n(C4CCCC4)c3n2)c(C)c1 the solubility was 0.3 µM (PBS; 2 h; pH 7.4).
CCN(CC)CCOc1ccc2c(=O)c3c([nH]c2c1)CCCC3 has a solubility of > 500 µM (absorbance; aqueous buffer; 90 min; pH 7.4).
Cn1cc(-c2ccc3ccn(CC(=O)Nc4ccccc4Cl)c3c2)c(C(F)(F)F)n1 gave a solubility of < 2.7 µM (PBS; pH 7.4).
With c1ccc(Oc2ccc(Nc3c4c(nc5ccccc35)CCC4)cc2)cc1 the solubility was 25 to 50 µg/mL (simulated gastric fluid; 30 min; pH 2; acidic).
Cc1ccc(Oc2ccc(NC(=O)COc3ccccc3N3CCCC3=O)cc2)cc1 has a solubility of 4.2 µM (PBS; pH 7.4).
The solubility of CCOc1ccc(Nc2c3c(nc4ccccc24)CCC3)cc1 is reported as > 100 µg/mL (simulated gastric fluid; 30 min; pH 2; acidic).
The solubility of O=C(O)c1cc(-c2ccc(-n3ccnn3)cc2)c2ccc(-c3ccc(C(F)(F)F)cc3)cc2c1 is reported as 9.1 µg/mL (aqueous buffer; pH 7.4).
O=c1c2ccc(OCc3ccc(C(F)(F)F)cc3)cc2[nH]c2cc(Cl)cc(F)c12 gave a solubility of < 3.12 µM (absorbance; aqueous buffer; 90 min; pH 7.4).
With CN(CC(=O)Nc1ccc(N(C)c2ccc(Cl)c(F)c2)cc1)c1ccccc1N1CCCC1=O the solubility was < 2.5 µM (PBS; pH 7.4).
The solubility of COc1cnc(Nc2cnnc3ccc(-c4ccc(N5CCN(C)CC5)cc4)cc23)nc1 is reported as 26 µM (aqueous buffer; pH 7.4; 25 °C).
The solubility of Cc1ccccc1CN1C(=O)C2=C(CCN(Cc3ccccc3)C2)N2CCN=C12 is reported as 92100 µg/mL (shake flask; aqueous buffer; pH 4).
OCc1ccc(-c2nn(Cc3ccncc3)c3cccnc23)o1 gave a solubility of > 30 µg/mL (aqueous buffer; 6 h; pH 7.4).
Cc1ccc(N(c2ccc(NC(=O)CN(C)c3ccccc3N3CCCC3=O)cn2)C(C)C)cc1 gave a solubility of 24 µM (PBS; pH 7.4).
For CC(C)(C)OC(=O)N1CCC(Oc2ccc3c(=O)c4c(Cl)cc(F)cc4[nH]c3c2)CC1, the solubility was < 3.12 µM (absorbance; aqueous buffer; 90 min; pH 7.4).
With CC[C@H]1OC(=O)[C@H](C)[C@@H](O[C@H]2C[C@@](C)(OC)[C@@H](O)[C@H](C)O2)[C@H](C)[C@@H](O[C@@H]2O[C@H](C)C[C@H](N(C)C)[C@H]2O)[C@](C)(O)C[C@@H](C)C(=O)[C@H](C)[C@@H](O)[C@]1(C)O the solubility was 664 µM (aqueous buffer; 18 h; pH 7.4).
COc1ccc(Nc2cnnc3cc(-c4cnc(N5CCCN(C)CC5)nc4)ccc23)cc1Cl has a solubility of 1000 µM (aqueous buffer; pH 7.4; 25 °C).
CN1CCN(c2cccc(-c3ccc4ncnc(Nc5ncco5)c4c3)c2)CC1 gave a solubility of 520 µM (aqueous buffer; pH 7.4; 25 °C).
For CC(C)(C(=O)O)[C@@H](NC(=O)Cc1cccc(I)c1)c1ccc2oc(=O)[nH]c2c1, the solubility was > 700 µM (aqueous buffer; pH 6.8).
For CN1CCC(Nc2ncnc3ccc(-c4cccc(N5CCOCC5)c4)cc23)CC1, the solubility was 928 µM (aqueous buffer; pH 7.4; 25 °C).
With OCc1ccc(-c2nn(Cc3ccccn3)c3cccnc23)o1 the solubility was > 30 µg/mL (aqueous buffer; 6 h; pH 7.4).
With CN1CCN(c2cccc(-c3ccc4ncnc(Nc5ccc(Cl)c(C(F)(F)F)c5)c4c3)c2)CC1 the solubility was < 1.4 µM (aqueous buffer; pH 7.4; 25 °C).
CNS(=O)(=O)c1ccc(Nc2ncc(C(F)(F)F)c([C@H]3CC[C@](C)(O)CC3)n2)c(C)c1 gave a solubility of 0.4 µM (PBS; 2 h; pH 7.4).
The solubility of CN(c1ncco1)c1ncnc2ccc(-c3cccc(N4CCOCC4)c3)cc12 is reported as 802 µM (aqueous buffer; pH 7.4; 25 °C).
The solubility of Cc1c(Cl)cccc1-c1ccc2c(c1)N(Cc1noc(C3CCC3)n1)C(=O)CO2 is reported as 100 µM (PBS; 8 h; pH 7.4).
